Screens from PubChem.
SIRT5 inh: SIRT5 desuccinylase inhibitors, primary screen, biochemical, fluorescence imaging, single point, set 5; AID 652115, 2013; NAD-dependent protein deacylase sirtuin-5, mitochondrial (Homo sapiens), Q9NXA8; inhibition, % at 15 µM; Purified SirT5, succinyl-peptide AMC, trypsin-coupled fluorescence; hit rate 1.1% among 330,000; in the data active = inhibition above about 15%
Target sequence (Q9NXA8 whole entry, looked up): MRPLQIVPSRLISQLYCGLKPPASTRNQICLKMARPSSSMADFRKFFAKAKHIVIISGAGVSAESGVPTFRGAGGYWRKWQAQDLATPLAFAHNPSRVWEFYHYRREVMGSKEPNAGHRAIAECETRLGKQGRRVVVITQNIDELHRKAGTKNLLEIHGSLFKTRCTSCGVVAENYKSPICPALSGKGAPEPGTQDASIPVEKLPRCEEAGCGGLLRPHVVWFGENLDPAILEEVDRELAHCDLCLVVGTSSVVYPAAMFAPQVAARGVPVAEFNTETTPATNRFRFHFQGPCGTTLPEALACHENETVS
PGC1a acetyl inh: inhibitors of PGC1a acetylation signal, primary screen, cell-based, U2OS, AlphaScreen, inhibitor mode; hit rate 0.17% among 350,000; AlphaScreen anti-acetyl-lysine; with virally co-expressed GCN5 acetyltransferase; inhibition, % at 15.6 µM;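 active = every replicate shows inhibition of at least 40%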;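 note: 0% = neutral control wells and 100% = positive control wells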
FN deposition inh: inhibitors of fibronectin matrix deposition, primary screen, AH1F cells, Alexa488-fibronectin fluorescence, plate reader; AH1F fibroblasts, overnight; inhibition, % at 12.6 µM; hit rate 0.086% among 350,000;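 active = mean inhibition across replicates of 30% or more, regardless of how many single replicates reach that level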;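 note: positive control wells lacked labelled fibronectin entirely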
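Material: AH1F fibroblasts assembling fluorescent fibronectin matrix; amount: 10000 AH1F cells/well; medium: DMEM, 2% serum; reagent: Alexa488-fibronectin, 24 nM final in well; dosing: single compound dose, delivered by pin transfer; incubation: 1 h adhesion, overnight exposure; detection: fluorescence after three HBSS washes, excitation 485 nm, emission 525 nm; measure: fibronectin deposition inhibition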
FGF22 binding: binders of human FGF22 protein, primary screen, FGF22 synaptogenesis inhibitor project, biophysical, thermal shift, single point. Fibroblast growth factor 22 (Homo sapiens), Q9HCT0. recombinant FGF22 thermal shift, SYPRO orange fluorescence; percent of sucrose octasulfate shift, DMSO zero. activity (Tm shift, normalised), % at 9.99 µM. hit rate 1.5% among 340,000;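 active = mean Tm shift, scaled 0 neutral to 100 positive control, at about 1.3% or above, every replicate too, limit read from the data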
Target sequence (Q9HCT0 whole entry, looked up): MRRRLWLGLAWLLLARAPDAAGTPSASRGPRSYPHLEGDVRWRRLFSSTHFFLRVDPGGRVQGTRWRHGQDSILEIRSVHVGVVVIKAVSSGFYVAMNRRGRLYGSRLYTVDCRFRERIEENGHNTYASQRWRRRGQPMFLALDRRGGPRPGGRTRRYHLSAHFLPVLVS
ERAP1 inh: human ERAP1 aminopeptidase inhibitors, primary screen, biochemical, single point, plate reader | recombinant ERAP1, Leu-AMC fluorescence, 60 min | hit rate 0.15% among 340,000 | Endoplasmic reticulum aminopeptidase 1 (Homo sapiens), Q9NZ08 | AID 652197, 2013 | inhibition, % at 10.7 µM;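 active = mean replicate inhibition of at least 30%, or all replicates individually reaching that 30% level; inactive = mean below 30% and not every replicate reaching it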;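 note: 0% = neutral control wells and 100% = L-leucinethiol positive control wells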
An asterisk follows results filed as active; nt = no result shown; ! = not confirmed by another sample. Most compounds without a hit are left out; they make up all but 2.2% or so of the library.

SMILES	SIRT5 inh	PGC1a acetyl inh	FN deposition inh	FGF22 binding	ERAP1 inh
CN(CC(=O)Nc1cccc(F)c1)C(=O)CCc1nc2ccccc2c(=O)[nH]1	0	14	3	0	49*
CC1NC(=S)N(C2CCCCC2)C1=O (stereo not given)	-2	nt	-7	43*	-1
CCOC(=O)C1=NOC(COc2ccccc2C=O)C1 (stereo not given)	23*	3	nt	0	-2
COc1cccc(C(=O)N[C@@H](CCSC)c2nc3ccccc3[nH]2)c1	1	3	nt	1	-2
CC1=C(C(=O)N2CCOCC2)C(c2ccc(OC(F)F)cc2)NC(=S)N1c1ccccc1 (stereo not given)	-1	nt	2	43*	1
C[C@@H]1CN([C@@H](C)CO)C(=O)c2cc(NS(=O)(=O)c3ccc(Cl)cc3)ccc2O[C@@H](C)CCCCO[C@@H]1CN(C)Cc1ccc2c(c1)OCO2	16*	-2	-6	nt	-1
CC(=O)NC1=NC(=O)/C(=C/c2cc(C)n(-c3ccc(NC(C)=O)cc3)c2C)S1	-2	2	-1	0	7
FC(F)(F)c1cnc(-c2cnc(-c3ccccn3)nc2)c(Cl)c1	1	8	2	0	5
COc1ccc(NC(=O)N2CCN(c3ccc([N+](=O)[O-])cc3)CC2)cc1OC	-2	-1	4	nt	1
C[C@H](CO)N1C[C@H](C)[C@H](CN(C)CC2CC2)Oc2ncc(-c3ccc(C#N)cc3)cc2C1=O	nt	-6	nt	nt	nt
COc1ccc(CN(C)C[C@H]2Oc3ccc(NC(=O)Nc4ccc(C(F)(F)F)cc4)cc3C(=O)N([C@@H](C)CO)C[C@@H]2C)cc1	-2	8	-7	0	-1
COc1ccc(C(C(N)=O)c2ncc(C(F)(F)F)cc2Cl)cc1OC (stereo not given)	-1	16	5	43*	3
CC(C)N(C(=O)[C@H]1C[C@H](CC(=O)NC(C)(C)C)C(=O)N2CCc3c([nH]c4cc(-c5ccco5)ccc34)[C@]12C)C(C)C	27*	nt	-18	0	-3
CCOc1ccc(CN(C)CC(=O)Nc2cc(OC)c([N+](=O)[O-])cc2C)cc1	-3	nt	2	0	-1
O=C(C[C@H]1CC[C@H]2[C@@H](COC[C@@H](O)CN2C(=O)c2ccncc2)O1)Nc1ccc(-c2ccccc2)cc1	27*	-2	-1	0	0
CCCNC(=O)N(C)C[C@@H]1Oc2ncc(-c3ccc(F)cc3)cc2C(=O)N([C@@H](C)CO)C[C@@H]1C	-2	-5	nt	0	0
C[C@@H]1CCCCO[C@H](CN(C)S(=O)(=O)c2cccs2)[C@@H](C)CN([C@H](C)CO)C(=O)c2cc(NS(=O)(=O)c3ccc(Cl)cc3)ccc2O1	-1	6	-18	1.6*	0
COc1ccc2c3c(n(C)c2c1)[C@@H](CO)N(Cc1nccs1)CC31CN(C(=O)CN(C)C)C1	4	4	nt	0	2
CCc1ccc(OCCSc2nc3ccccc3n2CC(=O)O)cc1	-4	nt	-3	0	3
Cc1cc(C(=O)Nc2cccc3c2O[C@@H](CN(C)Cc2ccc(C(F)(F)F)cc2)[C@H](C)CN([C@@H](C)CO)C3=O)n(C)n1	0	4	nt	1	0
CCN(Cc1ccccc1)C(=O)CSc1nc(C)cc(=O)[nH]1	22*	8	-3	42	0
C[C@@H]1CN([C@H](C)CO)C(=O)c2cc(NC(=O)Nc3ccc(F)cc3)ccc2O[C@H]1CN(C)Cc1ccc(C(=O)O)cc1	-4	3	-3	0	-21
c1ccc(-c2nnc3n2CCCC3)cc1	nt	nt	-6	nt	nt
COc1ccc(NC(=O)Nc2ccc3c(c2)C(=O)N([C@H](C)CO)C[C@@H](C)[C@@H](CN(C)C(=O)NC2CCCCC2)OCCCC[C@H](C)O3)cc1	5	-6	nt	0	0
COc1cccc(-c2cnc3c(c2)C(=O)N([C@H](C)CO)C[C@H](C)[C@@H](CN(C)C(C)=O)O3)c1	4	-8	0	0	-1
SMILES	SIRT5 inh	PGC1a acetyl inh	FN deposition inh	FGF22 binding	ERAP1 inh
Cc1ccc(C(=O)N2CCCC2)cc1S(=O)(=O)Nc1cccc(C)c1C	26*	-4	-3	0	-1
C[C@H](CO)N1C[C@H](C)[C@@H](CN(C)Cc2ccc(C(F)(F)F)cc2)Oc2ccc(NC(=O)Nc3cccc4ccccc34)cc2C1=O	8	-3	4	0	2
COc1ccc(S(=O)(=O)Nc2ccc3c(c2)C(=O)N([C@H](C)CO)C[C@H](C)[C@H](CN(C)S(=O)(=O)c2ccc(Cl)cc2)OCCCC[C@H](C)O3)cc1	16*	1	5	nt	0
O=C(Cn1cnc2ccccc21)N/N=C/c1cccnc1	9	-4	-3	43*	4
CCOC(=O)N(C)C[C@@H]1OCc2ccccc2-c2ccccc2C(=O)N([C@H](C)CO)C[C@@H]1C	6	5	-7	0	2
Cc1ccc(Cl)cc1NC(=O)Nc1cccs1	0	nt	0	43*	-2
Nc1cc2nsnc2cc1Br	nt	60*	nt	nt	nt
CC1=Nc2ccc(Br)cc2C(c2ccccc2)N1CC(=O)NN (stereo not given)	-4	-3	5	43*	3
COc1ccc(NC(=O)N(C)C[C@H]2Oc3cc(C#CCC(C)C)ccc3S(=O)(=O)N([C@H](C)CO)C[C@@H]2C)cc1	26*	9	nt	0	1
C[C@H](CO)N1C[C@H](C)[C@H](CN(C)Cc2ccc(-c3ccccc3)cc2)Oc2ccc(NC(=O)CCCN(C)C)cc2C1=O	-3	-2	53*	0	-2
CCCNC(=O)[C@@H]1[C@@H](CO)[C@@H]2Cn3c(ccc(-c4cccnc4)c3=O)[C@H]1N2C(=O)Nc1ccccc1	-34	nt	nt	0	-3
CCOC(=O)N1CCN(C(=O)CSc2nnc(Cc3ccccc3)o2)CC1	-2	6	13	43*	0
Cc1cccn2c(=O)c(C=O)c(N3CCN(C)CC3)nc12	0	-22	2	0	4
O=C1CCCc2ccccc2N1Cc1ccc(Cl)cc1Cl	nt	56*	nt	nt	nt
Cc1cc(C(=O)COC(=O)CC(NC(N)=O)c2ccc(Cl)cc2)c(C)n1C (stereo not given)	-2	-2	-9	0	0
COc1cccc(-c2cccc(-c3nc(C(=O)NCC(F)(F)F)cc4c3[C@H](CCO)N([S@@](=O)C(C)(C)C)C4)c2)c1	1	-14	11	-1	1
C[C@@H](O)C#Cc1ccc2c(c1)O[C@H](CN(C)Cc1ccc(-c3ccccc3)cc1)[C@@H](C)CN([C@@H](C)CO)S2(=O)=O	27*	5	nt	0	0
